What is called Ki is a dissociation constant, usually derived from enzyme kinetics or from competition with a known ligand. High values mean weaker binding, low ones tighter binding.

Sequence of Carbonic anhydrase 12 (O43570 whole entry): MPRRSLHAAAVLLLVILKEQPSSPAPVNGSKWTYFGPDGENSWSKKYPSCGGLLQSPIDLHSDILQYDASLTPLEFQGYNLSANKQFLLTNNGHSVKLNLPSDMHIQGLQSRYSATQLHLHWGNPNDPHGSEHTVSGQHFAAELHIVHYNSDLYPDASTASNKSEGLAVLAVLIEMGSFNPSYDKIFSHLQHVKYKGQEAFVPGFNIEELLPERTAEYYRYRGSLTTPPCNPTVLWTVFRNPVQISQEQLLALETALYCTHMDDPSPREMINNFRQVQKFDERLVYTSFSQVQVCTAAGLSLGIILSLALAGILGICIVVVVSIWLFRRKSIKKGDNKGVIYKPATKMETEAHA

One test concerns the target Carbonic anhydrase 12 (Homo sapiens, UniProt O43570). In words: Inhibition of human carbonic anhydrase 12 incubated for 15 mins prior to testing by stopped flow CO2 hydration assay.
Turning to `NS(=O)(=O)c1ccc(C(=O)N2CCc3cc(O)c(O)cc3C2c2ccc(Cl)cc2)cc1` (racemic), affinity was put at a Ki of 7.6 nM.

The target of another test is Carbonic anhydrase 9 (Homo sapiens, UniProt Q16790). In words: Inhibition of human carbonic anhydrase 9 incubated for 15 mins prior to testing by stopped flow CO2 hydration assay. Put shortly: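 Recombinant hCA isoform; stopped-flow CO2 hydration monitored by phenol red (0.2 mM) absorbance at 557 nm, 10−20 mM Hepes pH 7.5 or Tris pH 8.3, 20 mM Na2SO4 or NaClO4 for ionic strength; initial rates over 10−100 s, CO2 1.7 to 17 mM; inhibitor dilutions in water down to 0.01 nM, preincubated with enzyme 15 min at room temperature; uncatalyzed rate subtracted; Ki by nonlinear least squares, mean of at least three determinations.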
On to `NS(=O)(=O)c1ccc(C(=O)N2CCc3cc(O)c(O)cc3[C@H]2c2ccccc2)cc1`, for which affinity was put at a Ki of 32.7 nM.

In turn, `NS(=O)(=O)c1ccc(C(=O)N2CCc3cc(O)c(O)cc3[C@@H]2c2ccccc2)cc1` came in with a Ki of 39.2 nM.

Take `COc1cc2c(cc1OC)C(c1ccc(Br)cc1)N(C(=O)c1ccc(S(N)(=O)=O)cc1)CC2` (racemic): the affinity, expressed as Ki, was 90.9 nM.

As to `COc1cc2c(cc1OC)C(c1ccccc1)N(C(=O)c1ccc(S(N)(=O)=O)cc1)CC2` (racemic), the affinity corresponds to a Ki of 4.9 nM.

With `COc1ccc2c(c1)CCN(C(=O)c1ccc(S(N)(=O)=O)cc1)C2c1ccccc1` (racemic), the affinity corresponds to a Ki of 39.2 nM.

Take `COc1cc2c(cc1OC)C(c1ccc(F)cc1)N(C(=O)c1ccc(S(N)(=O)=O)cc1)CC2` (racemic): the Ki worked out at 9.1 nM.

The compound `NS(=O)(=O)c1ccc(C(=O)N2CCc3cc(O)c(O)cc3C2c2ccc(F)cc2)cc1` (racemic) registered a Ki of 8.2 nM.

`CCCOc1ccc2c(c1)CCN(C(=O)c1ccc(S(N)(=O)=O)cc1)C2c1ccccc1` (racemic) gave a Ki of 44.5 nM.

Take `NS(=O)(=O)c1ccc(C(=O)N2CCc3cc(O)ccc3C2c2ccccc2)cc1` (racemic): the Ki turned out to be 50.6 nM.

In turn, `NS(=O)(=O)c1ccc(C(=O)N2CCc3cc(O)c(O)cc3C2c2ccc(Cl)cc2)cc1` (racemic) returned a Ki of 9 nM.

On to `COc1cc2c(cc1OC)C(c1ccc(Cl)cc1)N(C(=O)c1ccc(S(N)(=O)=O)cc1)CC2` (racemic), for which the Ki stood at 91.4 nM.

Compound `NS(=O)(=O)c1ccc(C(=O)N2CCc3cc(O)c(O)cc3C2c2ccc(Br)cc2)cc1` (racemic) displayed a Ki of 81.5 nM.

`NS(=O)(=O)c1ccc(C(=O)N2CCc3cc(O)c(O)cc3C2c2ccccc2)cc1` (racemic) displayed a Ki of 36.9 nM. Compared with the last compound, the Ki is about 2.2-fold lower.

As for `NS(=O)(=O)c1ccc(C(=O)N2CCc3cc(O)ccc3C2c2ccccc2)cc1` (single isomer, unassigned; Enantiomer-1), the affinity corresponds to a Ki of 73.2 nM.

For the compound `COc1cc2c(cc1OC)C(c1ccccc1)N(C(=O)c1ccc(S(N)(=O)=O)cc1)CC2` (single isomer, unassigned; enantiomer 1), the affinity corresponds to a Ki of 5 nM.

Compound `COc1ccc2c(c1)CCN(C(=O)c1ccc(S(N)(=O)=O)cc1)C2c1ccccc1` (single isomer, unassigned; enantiomer 1) yielded a Ki of 25.3 nM.

Turning to `COc1cc2c(cc1OC)C(c1ccccc1)N(C(=O)c1ccc(S(N)(=O)=O)cc1)CC2` (single isomer, unassigned; enantiomer 2), the Ki is 4.8 nM.

As to `COc1ccc2c(c1)CCN(C(=O)c1ccc(S(N)(=O)=O)cc1)C2c1ccccc1` (single isomer, unassigned; enantiomer 2), the Ki worked out at 58.7 nM.

Compound `NS(=O)(=O)c1ccc(C(=O)N2CCc3cc(O)ccc3C2c2ccccc2)cc1` (single isomer, unassigned; enantiomer 2) returned a Ki of 39.8 nM.

The record behind these values is ChEMBL document CHEMBL4014313, “Probing Molecular Interactions between Human Carbonic Anhydrases (hCAs) and a Novel Class of Benzenesulfonamides” (J Med Chem, 2017).
